Converted amounts (≈) assume the structure as drawn. The source made the active and inactive calls. The rule behind the calls is not given here.
Columns and labels:
Mus musculus [1] = assay: Antithrombosis activity in C57BL/6 mouse model of electrolytic injury induced occlusive thrombus formation assessed as prevention of arterial thrombi formation by measuring effect on rate of carotid artery blood flow at 2.5 mg/kg, iv administered through bolus prior to electrolytic injury; assay type: functional, organism-based
Summary of the method: (§1)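 Electrolytic injury to the mouse carotid artery; 2.5 mg/kg given iv in saline (n = 8) against saline control (n = 8). Carotid blood flow (ml/min per 100 g body weight) monitored after injury, and flow volume taken as area under the curve over the 60-min period; mean ± S.E.M.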

[2] = Aqueous solubility of compound at pH 2 by turbidimetric solubility assay; assay type: physicochemical; settings: buffer
[3] = Aqueous solubility of compound in saline; assay type: physicochemical; settings: buffer
[4] = Clearance in rat by LC-MS analysis relative to hepatic blood flow; assay type: ADME, Liver; settings: in vivo
Mus musculus [5] = assay: Antithrombosis activity in C57BL/6 mouse model of electrolytic injury induced occlusive thrombus formation assessed as prevention of arterial thrombi formation by measuring effect on carotid artery blood flow volume at 2.5 mg/kg, iv administered through bolus prior to electrolytic injury measured after 60 mins; assay type: functional, organism-based; summary of the method: as §1
[6] = Plasma clearance in Sprague-Dawley rat at 3 mg/kg, iv by LC-MS analysis; assay type: ADME, organism-based
Summary of the method: (§2)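 Sprague Dawley rats, n=2 per route. Single dose: 3 mg/kg intravenous or 20 mg/kg oral. Plasma concentration followed over time. Half-life, volume of distribution, clearance, Tmax and oral bioavailability derived from the plasma concentration-time profiles.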

[7] = biological target: T1, Proteinase-activated receptor 1 (Homo sapiens) (UniProt P25116); assay: Inhibition of PAR1 in human washed platelets assessed as suppression of TRAP-induced integrin alpha2bbeta3 activation preincubated for 5 mins followed by TRAP stimulation after 10 mins by OG-FNG-based FACS analysis
T1 sequence (whole entry): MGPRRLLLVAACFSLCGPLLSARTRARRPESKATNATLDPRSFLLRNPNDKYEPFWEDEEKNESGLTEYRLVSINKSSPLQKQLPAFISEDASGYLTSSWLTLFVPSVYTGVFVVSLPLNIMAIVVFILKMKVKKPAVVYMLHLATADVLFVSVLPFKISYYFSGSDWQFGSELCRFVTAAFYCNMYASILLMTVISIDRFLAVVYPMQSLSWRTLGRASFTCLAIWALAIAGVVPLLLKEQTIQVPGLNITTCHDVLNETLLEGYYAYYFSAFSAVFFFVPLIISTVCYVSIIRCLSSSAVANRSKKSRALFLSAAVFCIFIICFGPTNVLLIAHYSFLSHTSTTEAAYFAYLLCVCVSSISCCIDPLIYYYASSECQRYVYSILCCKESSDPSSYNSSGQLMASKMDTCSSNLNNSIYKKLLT
Summary of the method: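 Washed human platelets stimulated with TRAP at 0.5–1 µM, chosen by donor response. αIIbβ3 activation read as Oregon-Green fibrinogen binding by flow cytometry. DMSO 0.25% control set as 100%. n = 4-7, mean ± SEM.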

Platelet = assay: Antiplatelet activity against human washed platelets assessed as reduction in shear-induced stationary platelet adhesion to vWF matrix preincubated for 5 mins followed by blood perfusion after 4 mins; assay type: functional, cell-based
Summary of the method: (§3)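 Human whole blood, anticoagulated, perfused over a vWf matrix at 1800 s^-1 for 4 min; stationary platelet adhesion scored. Vehicle DMSO 0.25% taken as 100%. Drug tested up to 5 µM. t test against 0.1 µM drug.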

[8] = Volume of distribution at steady state in Sprague-Dawley rat at 3 mg/kg, iv by LC-MS analysis; assay type: ADME, organism-based; settings: in vivo, read-out: Vdss; summary of the method: as §2
[9] = Antiplatelet activity against human washed platelets assessed as shear-induced stationary platelet adhesion to vWF matrix at 1 to 5 uM preincubated for 5 mins followed by blood perfusion after 4 mins relative to control; assay type: functional; summary of the method: as §3
[10] = Intrinsic clearance in human liver microsomes at 1 uM after 60 mins in presence of NADPH by UPLC-MS analysis; assay type: ADME; settings: read-out: CLH
[11] = Stability in Sprague-Dawley rat plasma at […] after 4 hrs by UPLC-MS analysis; assay type: ADME, cell-free
[12] = Effect on platelet tethering in human washed platelets at 0.1 to 5 uM; assay type: ADME, cell-based
[13] = Blood clearance in rat by LC-MS analysis; assay type: ADME, tissue-based; settings: whole blood
albumin = albumin (Homo sapiens, UniProt P02768); assay: Protein binding to human serum albumin by HPLC analysis; assay type: ADME; settings: read-out: PB (converted)
[14] = Intrinsic clearance in rat liver microsomes at 1 uM after 60 mins in presence of NADPH by UPLC-MS analysis; assay type: ADME; settings: read-out: CLH
[15] = Aqueous solubility of compound at pH 6.5 by turbidimetric solubility assay; assay type: physicochemical; settings: buffer
[16] = biological target: T2, Phosphatidylinositol 4,5-bisphosphate 3-kinase catalytic subunit beta isoform (Homo sapiens, UniProt P42338); assay: Inhibition of PI3Kbeta in human washed platelets assessed as suppression of ADP-induced platelet aggregation at 0.5 uM preincubated for 5 mins followed by 5 to 10 uM ADP stimulation after 10 mins by light transmission aggregometric analysis
Summary of the method: (§4)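 Washed human platelets in an aggregometer. Inhibitor at 0.5 µM. Aggregation induced by 5, 10 or 25 µM ADP; percent inhibition read.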

[17] = Tmax in Sprague-Dawley rat at 20 mg/kg, po via gavage by LC-MS analysis; assay type: ADME, organism-based; settings: in vivo; summary of the method: as §2
Mus musculus [18] = assay: Toxicity in C57BL/6 mouse model of electrolytic injury induced occlusive thrombus formation assessed as excessive blood loss at 2.5 mg/kg, iv bolus administration; assay type: organism-based; settings: in vivo
Summary of the method: (§5)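 Mouse tail bleeding assay after 2.5 mg/kg iv (n = 8) against vehicle, 0.01% DMSO (n = 8). Tail bleeding time recorded; blood loss quantified as absorbance of haemoglobin at 575 nm.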

[19] = biological target: T2, Phosphatidylinositol 4,5-bisphosphate 3-kinase catalytic subunit beta isoform; assay: Inhibition of PI3Kbeta in human washed platelets assessed as suppression of ADP-induced integrin alpha2bbeta3 activation preincubated for 5 mins followed by ADP stimulation after 10 mins by OG-FNG-based FACS analysis
Summary of the method: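 Washed human platelets stimulated with ADP (5 µM). Integrin αIIbβ3 activation read as Oregon-Green fibrinogen binding by flow cytometry. DMSO 0.25% control set as 100%. n = 3, mean ± SEM. t test against 0.001 µM drug.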

[20] = biological target: T2, Phosphatidylinositol 4,5-bisphosphate 3-kinase catalytic subunit beta isoform; assay: Inhibition of PI3Kbeta in human platelet-rich plasma assessed as suppression of ADP-induced platelet aggregation preincubated for 5 mins followed by ADP stimulation after 10 mins by light transmission aggregometric analysis
Summary of the method: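 Human platelet-rich plasma stimulated with ADP; aggregation measured over a concentration range of inhibitor, and IC50 taken from the dose-response curve.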

[21] = biological target: T2, Phosphatidylinositol 4,5-bisphosphate 3-kinase catalytic subunit beta isoform; assay: Inhibition of PI3Kbeta in human washed platelets assessed as suppression of ADP-induced platelet aggregation preincubated for 5 mins followed by ADP stimulation after 10 mins by light transmission aggregometric analysis
Summary of the method: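 Washed human platelets in a conventional aggregometer. Aggregation induced by ADP; IC50 taken from the dose-response curve.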

Mus musculus [22] = assay: Toxicity in C57BL/6 mouse model of electrolytic injury induced occlusive thrombus formation assessed as increase in tail bleeding time at 2.5 mg/kg, iv bolus administration; assay type: organism-based; settings: in vivo; summary of the method: as §5
[23] = Apparent oral bioavailability in Sprague-Dawley rat at 20 mg/kg administered via gavage by LC-MS analysis; assay type: ADME, organism-based; settings: in vivo, read-out: Fapp; summary of the method: as §2
[24] = biological target: T2, Phosphatidylinositol 4,5-bisphosphate 3-kinase catalytic subunit beta isoform; assay: Inhibition of PI3Kbeta in human washed platelets assessed as suppression of ADP-induced platelet aggregation at 0.5 uM preincubated for 5 mins followed by 25 uM ADP stimulation after 10 mins by light transmission aggregometric analysis; summary of the method: as §4
[25] = Distribution constant, logD of compound at pH 7.4; assay type: physicochemical; settings: buffer
Rattus norvegicus = assay: Toxicity in Sprague-Dawley rat at 20 mg/kg, po administered via gavage or 3 mg/kg, iv; assay type: organism-based; settings: in vivo
[26] = Effect on platelet translocation in human washed platelets at 0.1 to 5 uM; assay type: ADME, cell-based
[27] = Drug excretion in iv dosed rat urine by LC-MS analysis; assay type: ADME, organism-based; settings: read-out: Drug excretion
[28] = Distribution constant, logD of compound at pH 3; assay type: physicochemical; settings: buffer
[29] = Apparent half life in Sprague-Dawley rat at 3 mg/kg, iv by LC-MS analysis; assay type: ADME, organism-based; settings: in vivo, read-out: t1/2(app); summary of the method: as §2

T2 sequence (P42338 whole entry, looked up, canonical isoform): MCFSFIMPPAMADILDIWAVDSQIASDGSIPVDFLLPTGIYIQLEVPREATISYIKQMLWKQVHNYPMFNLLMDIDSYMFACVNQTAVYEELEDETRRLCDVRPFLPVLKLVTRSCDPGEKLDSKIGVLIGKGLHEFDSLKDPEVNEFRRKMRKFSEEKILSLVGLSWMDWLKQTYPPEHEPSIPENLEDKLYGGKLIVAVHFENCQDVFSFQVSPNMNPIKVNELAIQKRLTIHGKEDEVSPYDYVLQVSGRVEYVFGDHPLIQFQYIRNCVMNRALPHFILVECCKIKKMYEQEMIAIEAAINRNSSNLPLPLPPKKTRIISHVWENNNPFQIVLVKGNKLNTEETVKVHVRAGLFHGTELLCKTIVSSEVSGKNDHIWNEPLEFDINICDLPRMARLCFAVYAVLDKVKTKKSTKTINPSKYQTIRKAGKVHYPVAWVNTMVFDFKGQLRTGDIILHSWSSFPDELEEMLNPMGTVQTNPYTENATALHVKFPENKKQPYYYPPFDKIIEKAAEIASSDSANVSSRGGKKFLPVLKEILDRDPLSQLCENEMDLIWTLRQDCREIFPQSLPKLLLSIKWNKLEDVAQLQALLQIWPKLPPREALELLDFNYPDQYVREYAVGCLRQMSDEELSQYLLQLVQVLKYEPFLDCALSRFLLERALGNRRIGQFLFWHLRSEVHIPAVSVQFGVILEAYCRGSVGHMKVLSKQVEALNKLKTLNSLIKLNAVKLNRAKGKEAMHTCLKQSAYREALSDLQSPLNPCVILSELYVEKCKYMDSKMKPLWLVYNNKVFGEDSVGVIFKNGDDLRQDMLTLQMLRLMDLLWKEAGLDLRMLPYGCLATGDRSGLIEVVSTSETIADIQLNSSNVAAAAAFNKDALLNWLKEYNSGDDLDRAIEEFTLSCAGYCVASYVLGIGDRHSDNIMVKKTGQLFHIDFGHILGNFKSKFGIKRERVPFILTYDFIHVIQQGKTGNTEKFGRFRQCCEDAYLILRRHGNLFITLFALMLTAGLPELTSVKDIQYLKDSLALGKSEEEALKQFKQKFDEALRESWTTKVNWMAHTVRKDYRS
Sequence of albumin (P02768 whole entry): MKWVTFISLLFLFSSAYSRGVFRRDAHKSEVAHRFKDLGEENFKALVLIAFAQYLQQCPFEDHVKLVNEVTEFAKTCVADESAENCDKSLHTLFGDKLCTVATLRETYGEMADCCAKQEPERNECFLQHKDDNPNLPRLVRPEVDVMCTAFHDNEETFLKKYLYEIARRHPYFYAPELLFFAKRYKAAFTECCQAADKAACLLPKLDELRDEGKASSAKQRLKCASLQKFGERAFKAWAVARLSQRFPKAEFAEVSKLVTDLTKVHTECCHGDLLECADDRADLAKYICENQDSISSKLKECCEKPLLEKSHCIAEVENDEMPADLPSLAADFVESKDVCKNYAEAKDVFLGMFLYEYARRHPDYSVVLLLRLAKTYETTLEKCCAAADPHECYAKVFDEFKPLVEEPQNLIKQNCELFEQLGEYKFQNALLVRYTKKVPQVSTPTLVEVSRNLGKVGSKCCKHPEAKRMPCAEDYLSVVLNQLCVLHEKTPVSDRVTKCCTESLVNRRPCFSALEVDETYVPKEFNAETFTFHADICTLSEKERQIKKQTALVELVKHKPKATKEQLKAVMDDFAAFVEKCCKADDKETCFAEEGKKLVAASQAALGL

solubility kinetic [2]: > 100 µg/mL
solubility [3]: Soluble
CL [4]: 60%
clearance [6]: 67 mL/min/kg
inhibition [7]: Dose-dependent effect
Vd [8]: 8.6 L/kg
microsomal CLint at 1 µM [10]: 22 µL/min/mg
Stability [11]: Stable
clearance [13]: 39 mL/min/kg
fraction unbound (albumin): 0.03
microsomal CLint at 1 µM [14]: 43 µL/min/mg
solubility kinetic [15]: 6.3 to 12.5 µg/mL (≈ 11.2 to 22.2 µM)
inhibition [16]: Active
Tmax [17]: 1 to 4 h
inhibition [19]: Dose-dependent effect
inhibition [20]: Dose-dependent effect
inhibition [21]: Dose-dependent effect
bioavailability [23]: 26%
inhibition [24]: 15%
logD [25]: 3.7
dose excreted [27]: < 0.1%
logD [28]: 3
half-life [29]: 2.8 to 3 h
Structure (SMILES): N[C@@H](Cc1ccccc1)C(=O)N1CCN(c2nc(N3CCOCC3)nc(-n3c(C(F)F)nc4ccccc43)n2)CC1
Activity (Mus musculus [1]): Active
Activity (Mus musculus [5]): Active
inhibition (Platelet): Dose-dependent effect
inhibition (INH) [9]: <=60%
Activity [12]: Non-Toxic
Activity (Mus musculus [18]): Non-Toxic
Activity (Mus musculus [22]): Non-Toxic
Activity (Rattus norvegicus): Non-Toxic
Activity [26]: Non-Toxic
